Experimental findings from ChEMBL document CHEMBL3865824, “New (E)-1-alkyl-1H-benzo[d]imidazol-2-yl)methylene)indolin-2-ones: Synthesis, in vitro cytotoxicity evaluation and apoptosis inducing studies” (Eur J Med Chem, 2016) are described below.

Data set [1] in a line: Cytotoxicity against […] cells assessed as reduction in cell viability after 48 hrs by MTT assay. The format is functional, cell-based. Conditions: 4T1, 48 h. Summed up: (§1)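 Cells grown in DMEM or MEM with 10% FBS at 37 °C, 5% CO2. Seeded at 1×10^4 cells/well, incubated 48 h, then exposed to compound for 48 h with vehicle control. MTT (5 mg/mL stock) added for 4 h; formazan dissolved in DMSO, absorbance read at 570 nm. Preliminary screen at 50 µM. Compounds giving >50% inhibition were tested for dose-response curves; IC50 derived by linear regression of % inhibition versus concentration. Mean of three independent experiments in triplicate.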

A short description of data set [2]: Cytotoxicity against human MDA-MB-231 cells assessed as reduction in cell viability after 48 hrs by MTT assay. The format is functional, cell-based. Particulars: MDA-MB-231, 48 h. Summed up: as §1
(Tetrazolium assays rely on reduction of a dye to a coloured formazan, in cell work by metabolically active cells.)

A short description of data set [3]: Cytotoxicity against human A549 cells assessed as reduction in cell viability after 48 hrs by MTT assay. The format is functional, cell-based. Particulars: A549, 48 h. Summed up: as §1
A short description of data set [4]: Cytotoxicity against […] cells assessed as growth inhibition at 50 uM after 48 hrs by MTT assay relative to control. The class given is functional. Conditions: Mus musculus, 4T1, 48 h; read-out: GI. The gist of the method:
as §1

The nature of data set [5]: Cytotoxicity against human MCF7 cells assessed as growth inhibition at 50 uM after 48 hrs by MTT assay relative to control. The format is functional. Conditions: MCF7, 48 h, read-out: GI. The gist of the method:
as §1

The nature of data set [6]: Cytotoxicity against human DU145 cells assessed as reduction in cell viability after 48 hrs by MTT assay. The class given is functional, cell-based. Conditions: DU-145, 48 h. Summed up:
as §1

Data set [7] is described as follows: Cytotoxicity against human BT549 cells assessed as growth inhibition at 50 uM after 48 hrs by MTT assay relative to control. The class given is functional. Conditions: BT-549, 48 h, read-out: GI. The gist of the method:
as §1

Data set [8] in a line: Cytotoxicity against HGC cells assessed as growth inhibition at 50 uM after 48 hrs by MTT assay relative to control. The format is functional. Conditions: Homo sapiens, read-out: GI. The gist of the method: as §1
The nature of data set [9]: Cytotoxicity against human BT549 cells assessed as reduction in cell viability after 48 hrs by MTT assay. Conditions: BT-549, 48 h. The format is functional, cell-based. Summed up: as §1
The nature of data set [10]: Cytotoxicity against human MCF7 cells assessed as reduction in cell viability after 48 hrs by MTT assay. The class given is functional, cell-based. Conditions: MCF7, 48 h. The gist of the method: as §1
The nature of data set [11]: Cytotoxicity against human DU145 cells assessed as growth inhibition at 50 uM after 48 hrs by MTT assay relative to control. The class given is functional. Particulars: DU-145, 48 h, read-out: GI. The gist of the method:
as §1

Data set [12] is described as follows: Cytotoxicity against human PC3 cells assessed as reduction in cell viability after 48 hrs by MTT assay. The format is functional, cell-based. Particulars: PC-3, 48 h. The gist of the method:
as §1

Data set [13] in a line: Cytotoxicity against human A549 cells assessed as growth inhibition at 50 uM after 48 hrs by MTT assay relative to control. The format is functional. Particulars: A549, 48 h, read-out: GI. Summed up:
as §1

Data set [14] can be described thus: Cytotoxicity against HGC cells assessed as reduction in cell viability after 48 hrs by MTT assay. The class given is functional, cell-based. Particulars: Homo sapiens. Summed up:
as §1

Data set [15] can be described thus: Cytotoxicity against human PC3 cells assessed as growth inhibition at 50 uM after 48 hrs by MTT assay relative to control. Conditions: PC-3, 48 h, read-out: GI. The format is functional. The gist of the method: as §1
Data set [16] can be described thus: Cytotoxicity against human MDA-MB-231 cells assessed as growth inhibition at 50 uM after 48 hrs by MTT assay relative to control. Conditions: MDA-MB-231, 48 h, read-out: GI. The format is functional. The gist of the method: as §1
The nature of data set [17]: Cytotoxicity against human MCF10A cells assessed as reduction in cell viability after 48 hrs by MTT assay. The class given is toxicity, cell-based, MCF-10A. The gist of the method: as §1
The nature of data set [18]: Selectivity ratio of IC50 for human MCF10A cells to IC50 for human MDA-MB-231 cells. Particulars: MCF10A cells versus MDA-MB-231 cells, read-out: Ratio IC50. The class given is ADME, cell-based, MCF-10A.
A short description of data set [19]: Selectivity ratio of IC50 for human MCF10A cells to IC50 for […] cells. The class given is ADME, cell-based, MCF-10A. Conditions: MCF10A cells versus 4TI cells, read-out: Ratio IC50.
Data set [20] can be described thus: Cell cycle arrest in human MDA-MB-231 cells assessed as accumulation at G0/G1 phase at 4 uM after 24 hrs by propidium iodide staining based FACS analysis (reference value: 50.4 %). The format is functional. Summed up:
(§2)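 MDA-MB-231 at 1×10^6 cells/well treated with 1, 2 or 4 µM for 24 h, with a DMSO control. Cells harvested by trypsin, washed with PBS and fixed in 70% ethanol for 30 min at 4 °C. Stained 15 min at room temperature in the dark with PI buffer containing Triton X and DNase-free RNase A. Analysed by flow cytometry; G0/G1, S and G2/M fractions quantified.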
(In general: In flow cytometry, cells or beads pass a laser one at a time.)

A short description of data set [21]: Cell cycle arrest in human MDA-MB-231 cells assessed as accumulation at G2/M phase at 4 uM after 24 hrs by propidium iodide staining based FACS analysis (reference value: 26 %). The format is functional. Summed up:
as §2

Data set [22] is described as follows: Cell cycle arrest in human MDA-MB-231 cells assessed as accumulation at S phase at 4 uM after 24 hrs by propidium iodide staining based FACS analysis (reference value: 24.6 %). The format is functional. The gist of the method: as §2

In the case of `CCn1c(/C=C2/C(=O)Nc3ccc(Cl)cc32)nc2ccccc21`, the IC50 (as a rule, the concentration that gives 50% inhibition) in [1] is more than 50 µM; in data set [2], 37.5 µM; in data set [3] it was more than 50 µM; in data set [6], more than 50 µM; in [9] it was more than 50 µM; in data set [10], more than 50 µM. Also, the IC50 in [12] and in data set [14] was more than 50 µM in each case. Further, the inhibition of growth at 50 µM in data set [4], in data set [5], in data set [7], in data set [8], in data set [11] and in [13] was less than 50% in each case. Further, the inhibition of growth at 50 µM in data set [15] was less than 50%; in [16] it was more than 50%.

For `CC(C)n1c(/C=C2/C(=O)Nc3ccc(F)cc32)nc2ccccc21`, the IC50 in data set [1] is 25.8 µM; in [2], 22.7 µM; in data set [3] it was 28.4 µM; in data set [6] it was 24.5 µM; in [9], 26.7 µM; in data set [10], 29 µM. Moreover, the 50% inhibitory concentration (IC50) in data set [12] worked out at 20.8 µM; in [14] it was 28 µM. Besides, the inhibition of growth at 50 µM in data set [4], in [5], in [7], in [8], in data set [11] and in data set [13] was more than 50% in each case. In addition, the inhibition of growth at 50 µM in data set [15] and in data set [16] was more than 50% in each case. For the same compound, the 50% inhibitory concentration (IC50) at 48 h in data set [17] was more than 100 µM.

With `Cn1c(/C=C2/C(=O)Nc3ccccc32)nc2ccccc21`, the IC50 in [1] was more than 50 µM; in data set [2], more than 50 µM; in data set [3] it was more than 50 µM; in data set [6], 43.2 µM; in data set [9], more than 50 µM; in data set [10], more than 50 µM. Besides, the IC50 in data set [12] and in data set [14] was more than 50 µM in each case. Moreover, the inhibition of growth at 50 µM in data set [4] is less than 50%; in [5] it was less than 50%; in [7] it was less than 50%; in data set [8] it was less than 50%; in data set [11] it was more than 50%; in data set [13], less than 50%. Besides, the inhibition of growth at 50 µM in data set [15] and in [16] was less than 50% in each case.

For `CCn1c(/C=C2/C(=O)Nc3ccc(F)cc32)nc2ccccc21`, the half-maximal inhibitory concentration (IC50) in data set [1] is more than 50 µM; in data set [2], more than 50 µM; in data set [3], more than 50 µM; in data set [6] it was 40.6 µM; in data set [9], more than 50 µM; in data set [10], more than 50 µM. Also, the 50% inhibitory concentration (IC50) in data set [12] and in data set [14] was more than 50 µM throughout. Moreover, the inhibition of growth at 50 µM in data set [4] is less than 50%; in data set [5], less than 50%; in [7], less than 50%; in data set [8], less than 50%; in [11], more than 50%; in [13], less than 50%. In addition, the inhibition of growth at 50 µM in data set [15] and in data set [16] was less than 50% in each case.

As for `Cc1ccc2c(c1)/C(=C\c1nc3ccccc3n1C(C)C)C(=O)N2`, the IC50 in data set [1] turned out to be 9.36 µM; in [2], 7.23 µM; in data set [3], 23 µM; in data set [6], 13.3 µM; in [9], 23.7 µM; in data set [10] it was 16.3 µM. For the same compound, the IC50 amounted to 14 µM in data set [12] and 14.6 µM in data set [14]. Besides, the inhibition of growth at 50 µM in [4], in data set [5], in [7], in [8], in [11] and in [13] was more than 50% in each case. Besides, the inhibition of growth at 50 µM in data set [15] and in [16] was more than 50% each time. The IC50 at 48 h in [17] stood at 99.7 µM. Moreover, the results for the selectivity ratio in [18] and in data set [19] were 14 and 10.6, respectively.

With `Cn1c(/C=C2/C(=O)Nc3ccc(F)cc32)nc2ccccc21`, the IC50 in [1] came to 29.6 µM; in data set [2], 21.7 µM; in data set [3], 34.6 µM; in data set [6], 32.3 µM; in data set [9], 26.9 µM; in [10] it was 31.6 µM. For the same compound, the IC50 in [12] stood at 34.2 µM; in data set [14], 37.8 µM. Besides, the inhibition of growth at 50 µM in data set [4], in data set [5], in data set [7], in data set [8], in data set [11] and in data set [13] was more than 50% throughout. For the same compound, the inhibition of growth at 50 µM in data set [15] and in [16] was more than 50% in each case.

`Cn1c(/C=C2/C(=O)Nc3ccc(Cl)cc32)nc2ccccc21`: the IC50 is 43.6 µM in data set [1]; 37.6 µM in data set [2]; 39.7 µM in data set [3]; 38.9 µM in data set [6]; 39.1 µM in [9]; more than 50 µM in data set [10]. Further, the IC50 in data set [12] is more than 50 µM; in data set [14], 43.6 µM. Also, the inhibition of growth at 50 µM is more than 50% in [4]; less than 50% in data set [5]; more than 50% in data set [7]; more than 50% in data set [8]; more than 50% in data set [11]; more than 50% in data set [13]. For the same compound, the inhibition of growth at 50 µM was less than 50% in [15] and more than 50% in data set [16].

In the case of `CCN(CC)CCNC(=O)c1c(C)[nH]c(/C=C2\C(=O)Nc3ccc(F)cc32)c1C` [SUNITINIB], the IC50 in [2] stood at 7.44 µM; in [3], 14.4 µM; in data set [6], 16.4 µM; in data set [9], 15.5 µM; in [10], 23.8 µM. The Activity was found to be 67.6% in data set [20], 13.9% in [21] and 18.3% in data set [22].

Turning to `Cn1c(/C=C2/C(=O)Nc3ccc(Br)cc32)nc2ccccc21`, the half-inhibitory concentration (IC50) was more than 50 µM in data set [1]; more than 50 µM in data set [2]; 41.2 µM in data set [3]; 39.6 µM in data set [6]; more than 50 µM in [9]; more than 50 µM in [10]. The IC50 in data set [12] and in [14] was more than 50 µM throughout. In addition, the inhibition of growth at 50 µM in data set [4] is less than 50%; in data set [5] it was less than 50%; in data set [7], less than 50%; in data set [8], less than 50%; in [11] it was more than 50%; in data set [13], more than 50%. The inhibition of growth at 50 µM in [15] and in data set [16] was less than 50% in each case.

`CC(C)n1c(/C=C2/C(=O)Nc3ccccc32)nc2ccccc21`: the half-inhibitory concentration (IC50) worked out at 40.4 µM in [1]; 30.4 µM in data set [2]; 35.3 µM in data set [3]; 38.1 µM in [6]; 38.9 µM in [9]; 39.5 µM in [10]. Also, the 50% inhibitory concentration (IC50) turned out to be 37.6 µM in [12] and 33.5 µM in [14]. The inhibition of growth at 50 µM in data set [4], in data set [5], in data set [7], in data set [8], in [11] and in data set [13] was more than 50% in each case. Further, the inhibition of growth at 50 µM in data set [15] and in data set [16] was more than 50% throughout.
